From PubChem
Kir21 block: inhibitors of mouse Kir2.1 inward-rectifier potassium channel. HEK293-Kir2.1, FluxOR thallium flux fluorescence; hits give low values. B-score at 10 µM. actives 0.85% (n = 310,000). AID 1672, 2009;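 active = fluorescence ratio B-score at or below minus 3 SD of library scores, with starting-brightness B-score within 2 SD, cut at about -4.2 in these data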;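 also: channel flux triggered by added potassium and thallium sulfate stimulus; B-score of peak minus minimum fluorescence over baseline after thallium stimulus; more negative B-score means stronger Kir2.1 block with less thallium influx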
KCNK3 inh: human KCNK3 channel inhibitors, primary screen, CHO cells, FluxOR thallium flux, B-score; FluxOR fluorescence; hits give low values; B-score at 10 µM; actives 0.84% (n = 340,000);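 active = B-score under library mean minus 4 SD, starting fluorescence ratio at most library mean plus 5 SD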;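 also: more negative B-score means stronger inhibition of thallium flux through KCNK3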
KCNQ1 inh: inhibitors of human KCNQ1 channel, primary screen, cell-based, thallium flux, high-throughput | actives 1.3% (n = 310,000) | Potassium voltage-gated channel subfamily KQT member 1 (Homo sapiens), P51787 | CHO-K1 KCNQ1, FluxOR thallium flux fluorescence; hits give high values | B-score at 10 µM | AID 2642, 2010;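 active = compounds whose thallium flux B-score, printed positive for inhibition, exceeds three library SD while starting fluorescence stays within three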;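 also: channel opened by potassium depolarization with thallium stimulus after 20 min compound exposure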
Target sequence (P51787 whole entry, looked up): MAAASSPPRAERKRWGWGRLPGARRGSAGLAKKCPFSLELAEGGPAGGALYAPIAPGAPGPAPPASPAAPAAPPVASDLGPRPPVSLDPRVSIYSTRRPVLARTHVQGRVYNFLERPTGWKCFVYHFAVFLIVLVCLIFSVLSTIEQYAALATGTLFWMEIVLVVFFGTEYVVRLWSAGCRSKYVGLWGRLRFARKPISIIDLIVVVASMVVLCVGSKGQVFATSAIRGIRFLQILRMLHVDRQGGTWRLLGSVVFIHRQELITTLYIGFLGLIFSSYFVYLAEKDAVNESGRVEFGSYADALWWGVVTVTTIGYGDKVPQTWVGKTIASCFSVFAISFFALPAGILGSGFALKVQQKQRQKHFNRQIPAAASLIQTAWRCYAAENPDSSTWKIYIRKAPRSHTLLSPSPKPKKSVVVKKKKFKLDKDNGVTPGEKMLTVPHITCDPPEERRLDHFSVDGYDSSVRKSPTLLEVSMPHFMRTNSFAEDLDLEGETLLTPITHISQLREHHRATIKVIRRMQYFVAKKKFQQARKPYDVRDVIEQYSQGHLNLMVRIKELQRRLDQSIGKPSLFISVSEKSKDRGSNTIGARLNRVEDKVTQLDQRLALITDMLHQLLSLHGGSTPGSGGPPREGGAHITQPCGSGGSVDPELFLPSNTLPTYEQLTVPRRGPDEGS
KCNQ1 act: potentiators or activators of KCNQ1 channel, primary screen, cell-based, thallium flux, high-throughput; Potassium voltage-gated channel subfamily KQT member 1 (Homo sapiens), P51787; CHO-K1 KCNQ1, thallium flux FluxOR fluorescence; hits give high values; B-score at 10 µM; actives 0.35% (n = 310,000);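 active = fluorescence ratio B-score, a plate-corrected score, at least three library SD, with initial intensity B-score within 5 SD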
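assay system = CHO-K1 cells stably expressing KCNQ1 | medium = assay buffer, equal DMSO in all wells | timing = 37 °C overnight plating, 90-min dark dye load, 20-min compound pretreatment | measured by = kinetic FluxOR thallium fluorescence, 10-s 1-Hz baseline, 110-s post-stimulus read | measure = fluorescence change relative to baseline, converted to B score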
KCNK9 inh: KCNK9 potassium channel inhibitors, primary screen, HEK293 cells, thallium flux; Potassium channel subfamily K member 9 (Homo sapiens), Q9NPC2; B-score at 10 µM; FluxOR thallium flux fluorescence; hits give low values; actives 1.2% (n = 310,000);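 active = ratio B-score over 3 SD below the library mean, with starting fluorescence within 5 SD of its mean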;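 also: negative B-score means less thallium flux so channel inhibition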
hERG protect: hERG rescue from dofetilide block, primary screen, cell-based, CHO-hERG, FluxOR thallium flux, dofetilide IC70 | dofetilide IC70 present | Voltage-gated inwardly rectifying potassium channel KCNH2 (Homo sapiens), Q12809 | activation (rescue from dofetilide block), less the hit threshold, % at 10 µM | actives 0.51% (n = 310,000);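 active = activation above the mean of controls blocked by dofetilide plus 5 SD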;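 also: thallium influx through hERG after potassium depolarization seen as dye fluorescence rise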
KCNK9 block conf: KCNK9 potassium channel inhibitors, confirmation, HEK293 cells, thallium flux, duplicate. shares compounds with KCNK9 inh. FluxOR thallium flux fluorescence. inhibition, % at 10 µM. actives 43% (n = 4,900). AID 492992, 2010;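 active = thallium signal inhibited by more than 5 SD of the compound-free buffer control wells, on both duplicate plates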
Kir21 sel: mouse Kir2.1 channel inhibition, confirmation, selectivity assay for KCNK9 modulator project, cell-based, HEK293, thallium flux | Kir2.1 cells, FluxOR thallium flux fluorescence | inhibition, % at 10 µM | shares compounds with KCNK9 inh | actives 4% (n = 4,900);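 active = thallium signal drop more than 5 SD beyond the mean of the no-compound control wells, seen in both duplicate plates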;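 also: signal is fluorescence rise after thallium addition divided by baseline fluorescence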
HEK293 Tl ctr: thallium flux in non-induced HEK293 cells, confirmation, counter-screen for KCNK9 inhibitor project, cell-based, second counter screen, non-induced KCNK9-HEK293 | inhibition, % at 10 µM | actives 40% (n = 4,900) | AID 492997, 2010 | shares compounds with KCNK9 inh | FluxOR thallium flux;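 active = thallium signal drop beyond 5 SD of the untreated control mean, on both duplicate plates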
A number is an active result; – = inactive; · = not tested or not shown. Sampled rows, rich in hits. Any-hit rate of the full collection: about 3.7%.

SMILES	Kir21 block	KCNK3 inh	KCNQ1 inh	KCNQ1 act	KCNK9 inh	hERG protect	KCNK9 block conf	Kir21 sel	HEK293 Tl ctr
COc1ccc(NC2(c3ccccc3)OC(=O)c3ccccc32)cc1 (stereo not drawn)	–	–	–	–	–	–	·	·	·
COc1ccc(-c2nn(-c3ccccc3)cc2CNC(=O)c2cccc([N+](=O)[O-])c2)cc1	–	–	–	–	-11	–	52%	–	30%
O=C(NCc1cn(-c2ccccc2)nc1-c1ccccc1)c1cc([N+](=O)[O-])cc([N+](=O)[O-])c1	–	–	–	–	–	–	·	·	·
O=C(NNc1c2ccccc2nc2ccccc12)c1cccc(O)c1	–	–	–	–	–	–	·	·	·
Cc1ccc(C(=O)NCCSc2ccc(Cl)cc2)cc1S(=O)(=O)Nc1ccccc1	–	–	–	–	–	–	–	–	–
O=C(CN(c1ccccc1)S(=O)(=O)c1ccc(Cl)cc1)Nc1cccnc1	–	–	–	–	–	–	·	·	·
CCc1ccc(S(=O)(=O)NCCc2csc(-c3cccnc3)n2)s1	–	–	–	–	–	–	·	·	·
CCOC(=O)C1CCN(C(=O)c2ccc(Oc3cc(Cl)cc(Cl)c3)o2)CC1	–	–	–	–	–	–	–	–	–
Cc1ccc(OC(C)C(=O)N=Nc2c(O)[nH]c3ccc([N+](=O)[O-])cc23)cc1 (stereo not drawn)	–	–	–	–	–	–	·	·	·
Cc1ccc(CNC(=O)c2cc(S(=O)(=O)N3CCCCC3)ccc2N2CCOCC2)cc1	·	–	·	·	·	·	·	·	·
O=C(Nc1nc(-c2cc(F)ccc2F)cs1)C1=NN(c2ccccc2)C(=O)CC1	–	–	–	–	–	–	·	·	·
C=CCOc1ccccc1CN1CCC(Cc2ccccc2)CC1	-4.3	–	–	–	–	–	–	–	–
Cc1ccc(CN2CCN(/N=C\C(Br)=C\c3ccccc3)CC2)cc1	–	–	–	–	–	–	–	–	–
CC(/C=N\N1CCN(Cc2ccc(C)cc2)CC1)=C\c1ccccc1	–	–	–	–	–	–	–	–	–
COc1cc(OC)cc(-c2cc3nc4c(c(N5CCN(c6ncccn6)CC5)n3n2)CCCC4)c1	–	-10.2	–	–	-8.3	–	31.0%	–	34.0%
CCCCCc1ccc(-c2ccc(/C=C/C(=O)O)cc2)nc1	–	–	–	–	–	–	·	·	·
CC(C)C1COC(c2cccn2Cc2ccccc2Cl)=N1 (stereo not drawn)	–	–	–	–	–	–	–	–	30%
Cc1cc(C)c2sc(N(CCN(C)C)C(=O)c3ccc4ccccc4c3)nc2c1	–	–	–	–	–	–	·	·	·
CC(C)(C)C(=O)[C@H]1[C@H](c2ccccc2)[C@@]2(N=C(c3ccccc3)OC2=O)C2c3ccccc3C=NN21 (stereo partly drawn)	–	–	–	–	-9.71	–	29.0%	–	–
NC(=O)c1ccc(NC(=O)Cc2ccc(S(=O)(=O)N3CCCCC3)cc2)cc1	·	–	·	·	·	·	·	·	·
Cc1ccc(-n2cnc3c(=O)[nH]cnc32)cc1	·	–	·	·	·	·	·	·	·
CCCCCCCCCCOC(=O)Cn1c(COc2ccccc2)[n+](C)c2ccccc21	-13.5	–	8	–	-14.7	–	72.0%	75.0%	33.5%
CCN(C(=O)C1CCN(c2nc(-c3ccc(OC)cc3)no2)CC1)c1ccccc1	–	–	–	–	–	–	·	·	·
Cc1nc(S(=O)(=O)Cc2ccccc2Cl)nc2c1CCC2	–	–	–	–	–	–	·	·	·
CC1CCc2nc3ccccc3c(C(=O)OCC(=O)N3CCc4ccccc43)c2C1 (stereo not drawn)	–	–	–	–	–	–	·	·	·
SMILES	Kir21 block	KCNK3 inh	KCNQ1 inh	KCNQ1 act	KCNK9 inh	hERG protect	KCNK9 block conf	Kir21 sel	HEK293 Tl ctr
O=C(Nc1ccc2nc(-c3cccs3)[nH]c2c1)c1cccs1	–	–	–	–	-10	–	56%	–	–
COc1ccc(-c2csc(NC(C)c3nc4cc(Cl)c(Cl)cc4n3CCOCCO)n2)cc1 (stereo not drawn)	–	–	–	–	-8.6	–	32%	–	40%
C=CCn1c(=O)c(C(=O)Nc2ccccc2S(N)(=O)=O)c(O)c2ccccc21	–	–	–	–	–	–	·	·	·
COc1c(C(=O)Nc2nccs2)ccc2ccccc12	–	–	–	–	–	–	·	·	·
CC(=O)N1CCCc2cc(S(=O)(=O)N3CCCC(C(=O)N4CCN(c5cc(C)ccc5C)CC4)C3)ccc21 (stereo not drawn)	–	–	–	–	–	–	–	–	–
COc1ccc(S(=O)(=O)n2ccc(-c3cnc(-c4ccccc4)s3)n2)cc1	–	–	–	–	-10	–	–	–	31%
C/C(=N\NC(=O)c1c[nH]c2ccccc12)c1ccccn1	–	–	–	–	–	–	·	·	·
CNc1nc(-c2ccccc2)[n+](-c2ccc(C)cc2)s1	–	–	–	–	–	–	·	·	·
CC(=O)Nc1ccccc1OCC(=O)NCCC1=CCCCC1	–	–	–	–	–	–	·	·	·
O=C(CSc1ccccc1)Nc1ccc2sccc2c1	–	–	–	–	–	–	·	·	·
CCC(c1nnnn1CCc1ccccc1)N(Cc1ccco1)Cc1cc2cccc(C)c2[nH]c1=O (stereo not drawn)	–	–	7	–	-10	–	33%	–	30%
CC(C)CC1Nc2ncnc(N3CCCCC3)c2N(Cc2ccc(Br)cc2)C1=O (stereo not drawn)	–	–	–	–	-14	–	76%	–	50%
CCc1ccc(C(C(=O)NC2CCCC2)N(C(=O)c2csnn2)C2CC2)cc1 (stereo not drawn)	–	–	–	–	–	–	·	·	·
Cc1[nH]n(-c2ccc([N+](=O)[O-])cc2)c(=O)c1C=NCC1CCCO1 (stereo not drawn)	–	–	–	–	–	–	·	·	·
CCOC(=O)c1ccccc1NC(=O)c1cn(-c2ccc(OC)cc2)c(=O)c2ccccc12	–	–	–	–	-9.27	–	26.5%	–	–
Cc1ccc(NC(=O)c2cnn(-c3ccccc3)c2C)cc1	–	–	–	–	–	–	·	·	·
Cc1[nH]n(C(N)=S)c(=O)c1N=Nc1cccc([N+](=O)[O-])c1C	–	–	–	–	–	–	–	–	–
